# Screens: PubChem, several laboratories
# This is a sample that favours compounds with a hit; in the whole collection about 4% have one here.
# Granule exo inh: blocks lytic granule exocytosis. 0.66% of 360,000 active. TALL-104 LAMP-1 surface exposure, flow cytometry; cells stimulated with thapsigargin and PMA. inhibition, % at 10 µM;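 active means inhibition above about 55%, limit read from the data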
# Mdm2-MdmX inh: inhibitors of human Mdm2/MdmX interaction; O15151+Q00987; SaOS-2 split-luciferase Mdm2/MdmX complementation, luminescence; inhibition, % at 8 µM; 3% of 330,000 active; AID 485346;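 active means inhibition of at least 50% at 8 µM in the primary screen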
# UPR CHOP act: activators of apoptotic arm of unfolded protein response (CHOP) | CHO-CHOP luciferase reporter, UPR activation, luminescence; percent of tunicamycin response over DMSO baseline | activation, % at 10 µM | 0.34% of 330,000 active;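 active means at 10 µM dose, activation of 40% or more, normalized to positive control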;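 further: 100% = tunicamycin at 10 µg/mL and 0% = DMSO alone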
#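 Material: CHO-CHOP cells, stable luciferase reporter of PERK-eIF2a-CHOP signalling; quantity: 500 reporter cells seeded per well; buffer or medium: F12 medium containing 10% fetal bovine serum; compound: one dose, 10 µM in 0.5% DMSO; incubation: 6 h compound treatment, 37 °C; measured by: Steady-Glo luciferase luminescence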
# UPR XBP1 act: activators of adaptive arm of unfolded protein response (XBP1) | activation, % at 20 µM | 0.33% of 330,000 active | CHO-XBP1 luciferase reporter, IRE1-XBP1 UPR activation, luminescence; percent of tunicamycin response, DMSO as zero | AID 463104;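 active means versus positive control, 20 µM dose yields 30% or more activation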;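 further: 100% = tunicamycin at 10 µg/mL and 0% = DMSO only wells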
#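 Material: CHO cell line with stable XBP1 luciferase reporter; schedule: 16-18 h cell attachment at 37 °C, then 6 h compound exposure; signal: glow luminescence from Steady-Glo reagent; medium: serum-containing F12 medium, 10% FBS; benchmarks: tunicamycin 10 µg/mL and vehicle-only wells; read-out: percent activation relative to tunicamycin reference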
# ABHD5-PLIN5 inh: blocks binding of human ABHD5 to perilipin-5 | Q00G26+Q8WTS1 | Split G. princeps luciferase complementation, luminescence, 4 h | inhibition, % at 4 µM | 0.78% of 360,000 active;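 active means inhibition above the mean inhibition across every tested compound plus 3 SD, cut at about 22% in these data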;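 further: 0% = DMSO only wells and the 100% control is not disclosed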
# Mdm2 MdmX conf: human Mdm2/MdmX binding inhibition, confirmed. shares compounds with Mdm2-MdmX inh. luminescent assay. inhibition, % at 8 µM. 55% of 10,000 active; in the data active means inhibition above about 40%
# Full FLuc ctr: counter-screen for Mdm2/MdmX inhibitors: full-length luciferase. shares compounds with Mdm2-MdmX inh. SaOS-2 full-length luciferase counterscreen, luminescence. inhibition, % at 8 µM. 77% of 6,200 active;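 active means mean inhibition at 8 µM reaching about 37%, which flags the compound as non-specific, limit read from the data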;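 further: p53-null SaOS-2 cells with luciferase driven by a doxycycline-inducible promoter; compound on cells about two nights before reading with doxycycline added after day one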
# Numbers without * were called inactive; / = no result shown.
SMILES,Granule exo inh,Mdm2-MdmX inh,UPR CHOP act,UPR XBP1 act,ABHD5-PLIN5 inh,Mdm2 MdmX conf,Full FLuc ctr
CC(=O)NC1=NN(C(C)=O)C(C)(c2ccccc2)S1 (stereo not given),-2.0,60.0*,-0.6,-2.2,-1.5,53.1*,52.7*
C=CCNC(=S)Nc1sc2c(c1C(N)=O)CCCC2,6.0,-23.3,2.0,1.9,-5.6,/,/
COc1cc(NC(=O)COC(=O)c2[nH]c(C)c(C(C)=O)c2C)cc(OC)c1,1.3,50.8*,0.2,-2.2,8.7,23.5,/
O=C(N/N=C/c1ccc(-c2ccc(S(=O)(=O)Nc3ncccn3)cc2)o1)c1cc2ccccc2cc1O,-4.2,54.5*,0.9,0.8,1.8,36.2,/
CCCCCCCC[n+]1cccc(C(=O)N(CC)CC)c1,2.9,-11.9,-0.8,-3.8,0.9,/,/
CC1CCN(S(=O)(=O)c2ccc(NC(=O)CN3CCCC3)cc2)CC1,1.0,2.3,2.5,0.3,3.6,/,/
C[n+]1cccc(C(=O)Nc2ccccc2)c1,-7.5,1.3,0.0,1.7,-2.7,/,/
O=S1(=O)CC(N2CCSCC2)CN1Cc1cn(Cc2ccc(F)cc2)nn1 (stereo not given),-0.7,/,/,/,-4.9,/,/
CCN(CC)CCOC(=O)c1ccc(NC(=O)CCCN2C(=O)/C(=C/c3cccs3)SC2=S)cc1,4.9,59.3*,0.3,-2.8,18.8,17.4,/
Cc1cc(C)c(-c2csc(NC(=O)c3n[nH]c(=O)c4ccccc34)n2)c(C)c1,1.3,59.9*,2.8,-0.7,-3.1,62.0*,67.5*
CCOC(=O)c1ccc(N2C(=O)C(CC(N)=O)N(NC(=O)c3cccc(F)c3)C2=S)cc1 (stereo not given),-7.0,13.2,-0.1,-2.3,3.5,/,/
Cc1ccc(-n2c3nc(=O)[nH]c(=O)c-3cc3cc([N+](=O)[O-])ccc32)cc1,10.4,58.4*,3.4,2.3,-4.0,45.8*,37.9*
CC(=O)/C(C#N)=C1\NC(=O)C(Cc2cc(Cl)ccc2Cl)S1 (stereo not given),2.9,95.8*,1.6,-3.9,-9.5,82.8*,31.2
Cc1ccccc1C(=O)O/N=C(\N)c1ccccc1,-11.0,85.7*,-9.0,-11.1,-6.2,41.4*,114.2*
CC(=O)/C(C#N)=C1\NC(=O)C(Cc2ccc(C)c(C)c2)S1 (stereo not given),2.8,83.7*,2.3,0.9,-6.7,90.7*,32.1
COc1ccc(C(=O)NNC(=O)c2ccccn2)cc1,-3.3,97.6*,-11.5,-8.2,0.0,93.8*,22.4
COc1ccc(-n2nc(C(=O)NCC(=O)NC(C)C)c3ccccc3c2=O)cc1Cl,21.1,8.7,0.4,-1.8,1.5,/,/
CCC(CO)NCCNC(CC)CO (stereo not given),8.9,4.6,-0.3,-2.3,-4.1,/,/
CCNC(=O)COc1ccc(/C=N/NC(=O)c2cccnc2)cc1OC,-0.9,7.0,0.0,-3.0,-1.9,/,/
CCOc1ccccc1C1c2[nH]c3ccccc3c2C[C@H]2C(=O)N(C3CCN(Cc4ccccc4)CC3)CC(=O)N12 (stereo not given in full),16.7,61.9*,9.1,-5.0,6.4,51.3*,66.8*
O=c1cc(-c2cccc(F)c2)[nH]c2ccccc12,2.8,52.1*,2.3,13.5,2.9,74.6*,77.8*
Clc1ccc(Cn2cccc2C2=NCCO2)cc1,-1.0,-21.6,-1.6,-2.8,4.4,/,/
Cc1c(N=C2N=C(NC(=O)Nc3ccc(Cl)cc3)c3ccccc32)c(=O)n(-c2ccccc2)n1C,-0.1,58.0*,3.1,25.0,-8.4,25.2,/
O=C(COc1cc2oc(=O)c3c(c2cc1Cl)CCC3)NCCCN1CCCC1=O,-2.8,-1.0,-1.3,-2.5,1.7,/,/
CCOC(=O)c1cnn(-c2cc(C(C)(C)C)nc3c(-c4ccccc4)c(C)nn23)c1N,-1.7,22.8,-0.3,1.8,-0.5,/,/
CCN(C(=O)CSc1nnc(-c2ccncc2)n1C)C1CCS(=O)(=O)C1 (stereo not given),2.2,10.9,-3.0,1.9,-1.7,/,/
CNC(=S)N/N=C/c1c(C)nn(-c2ccccc2)c1Cl,-1.5,10.6,9.7,6.8,1.8,/,/
